Test [1] deals with T1, Fatty-acid amide hydrolase 1 (Rattus norvegicus, UniProt P97612).
T1 sequence (P97612 whole entry): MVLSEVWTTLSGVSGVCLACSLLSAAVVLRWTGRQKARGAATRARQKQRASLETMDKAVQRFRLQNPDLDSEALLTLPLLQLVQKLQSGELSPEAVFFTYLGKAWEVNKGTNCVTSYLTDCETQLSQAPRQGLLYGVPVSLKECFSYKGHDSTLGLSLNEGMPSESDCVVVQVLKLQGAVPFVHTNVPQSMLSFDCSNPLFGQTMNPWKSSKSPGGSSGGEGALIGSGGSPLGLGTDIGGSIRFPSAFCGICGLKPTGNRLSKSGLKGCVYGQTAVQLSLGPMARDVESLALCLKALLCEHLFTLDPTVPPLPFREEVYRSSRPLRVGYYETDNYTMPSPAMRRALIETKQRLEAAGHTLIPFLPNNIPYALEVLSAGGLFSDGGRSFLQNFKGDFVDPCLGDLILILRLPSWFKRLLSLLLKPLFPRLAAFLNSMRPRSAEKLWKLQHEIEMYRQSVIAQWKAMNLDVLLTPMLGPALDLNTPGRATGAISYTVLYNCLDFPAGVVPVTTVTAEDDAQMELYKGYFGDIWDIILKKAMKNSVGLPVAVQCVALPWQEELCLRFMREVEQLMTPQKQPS
Briefly: Inhibition of FAAH in rat brain membranes assessed as hydrolysis of [14C]-anandamide after 30 mins. It counts as cell membranes. Put shortly: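 Rat brain membrane FAAH; activity read as hydrolysis of anandamide, with the inhibitor added without preincubation (pit = 0). Values are reported as IC50.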

The target in test [2] is T1, Fatty-acid amide hydrolase 1. Briefly: Inhibition of FAAH in rat brain membranes assessed as hydrolysis of [14C]-anandamide preincubated for 20 mins before [14C]-anandamide addition measured after 30 mins. It counts as cell membranes. The method, boiled down:
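Rat brain membrane FAAH; the inhibitor was preincubated with the enzyme for 20 min before anandamide hydrolysis was measured. Values are reported as IC50.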

Test [3] deals with T2, Acetylcholinesterase (Homo sapiens, UniProt P22303). Briefly: Inhibition of human recombinant AChE using acetylthiocholine iodide as substrate preincubated for 120 mins before substrate addition by Ellman's method. (DTNB colorimetry detects thiols as they appear.)
T2 sequence (P22303 whole entry): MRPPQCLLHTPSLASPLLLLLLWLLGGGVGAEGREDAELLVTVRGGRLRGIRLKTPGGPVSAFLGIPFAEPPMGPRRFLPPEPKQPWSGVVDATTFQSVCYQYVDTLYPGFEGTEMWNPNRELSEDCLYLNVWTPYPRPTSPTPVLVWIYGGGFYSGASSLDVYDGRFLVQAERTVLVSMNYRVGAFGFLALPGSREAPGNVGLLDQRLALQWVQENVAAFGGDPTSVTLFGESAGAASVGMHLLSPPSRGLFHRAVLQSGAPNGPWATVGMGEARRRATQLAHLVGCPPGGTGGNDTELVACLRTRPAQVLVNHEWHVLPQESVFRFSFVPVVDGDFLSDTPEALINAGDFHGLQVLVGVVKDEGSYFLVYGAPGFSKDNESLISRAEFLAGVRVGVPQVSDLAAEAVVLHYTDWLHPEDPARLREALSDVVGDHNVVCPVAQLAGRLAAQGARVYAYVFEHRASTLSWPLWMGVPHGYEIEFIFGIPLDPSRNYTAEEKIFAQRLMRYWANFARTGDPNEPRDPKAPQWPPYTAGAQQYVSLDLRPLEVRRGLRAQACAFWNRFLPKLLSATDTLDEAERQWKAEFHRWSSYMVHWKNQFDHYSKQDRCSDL
The target of test [4] is T3, Fatty-acid amide hydrolase 1 (Homo sapiens, UniProt O00519).
T3 sequence (O00519 whole entry): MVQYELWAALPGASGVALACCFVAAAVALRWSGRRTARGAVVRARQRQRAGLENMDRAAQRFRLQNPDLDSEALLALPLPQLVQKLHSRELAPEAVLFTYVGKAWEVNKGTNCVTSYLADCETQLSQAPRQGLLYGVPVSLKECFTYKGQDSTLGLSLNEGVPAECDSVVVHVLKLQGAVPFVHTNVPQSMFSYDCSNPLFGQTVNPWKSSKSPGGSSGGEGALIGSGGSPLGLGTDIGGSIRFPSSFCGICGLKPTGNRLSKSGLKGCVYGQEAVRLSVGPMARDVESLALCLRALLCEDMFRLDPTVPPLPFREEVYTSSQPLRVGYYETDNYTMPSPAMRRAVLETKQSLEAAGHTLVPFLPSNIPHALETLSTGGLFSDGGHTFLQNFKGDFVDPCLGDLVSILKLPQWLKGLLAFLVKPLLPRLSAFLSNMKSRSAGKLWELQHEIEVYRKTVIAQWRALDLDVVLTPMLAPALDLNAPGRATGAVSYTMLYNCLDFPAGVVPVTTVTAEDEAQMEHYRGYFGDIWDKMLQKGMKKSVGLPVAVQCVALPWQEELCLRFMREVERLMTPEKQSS
The test is described as follows: Inhibition of human recombinant FAAH in assessed as hydrolysis of [14C]-anandamide preincubated for 20 mins before [14C]-anandamide addition measured after 30 mins. Put shortly: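 Human recombinant FAAH; the inhibitor was preincubated for 20 min before anandamide hydrolysis was measured. Values are reported as IC50.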

For test [5], the target named is T4, Cholinesterase (Homo sapiens, UniProt P06276). The test is described as follows: Inhibition of human serum BuChE using butyrylthiocholine iodide as substrate preincubated for 15 mins before substrate addition by Ellman's method.
T4 sequence (P06276 whole entry): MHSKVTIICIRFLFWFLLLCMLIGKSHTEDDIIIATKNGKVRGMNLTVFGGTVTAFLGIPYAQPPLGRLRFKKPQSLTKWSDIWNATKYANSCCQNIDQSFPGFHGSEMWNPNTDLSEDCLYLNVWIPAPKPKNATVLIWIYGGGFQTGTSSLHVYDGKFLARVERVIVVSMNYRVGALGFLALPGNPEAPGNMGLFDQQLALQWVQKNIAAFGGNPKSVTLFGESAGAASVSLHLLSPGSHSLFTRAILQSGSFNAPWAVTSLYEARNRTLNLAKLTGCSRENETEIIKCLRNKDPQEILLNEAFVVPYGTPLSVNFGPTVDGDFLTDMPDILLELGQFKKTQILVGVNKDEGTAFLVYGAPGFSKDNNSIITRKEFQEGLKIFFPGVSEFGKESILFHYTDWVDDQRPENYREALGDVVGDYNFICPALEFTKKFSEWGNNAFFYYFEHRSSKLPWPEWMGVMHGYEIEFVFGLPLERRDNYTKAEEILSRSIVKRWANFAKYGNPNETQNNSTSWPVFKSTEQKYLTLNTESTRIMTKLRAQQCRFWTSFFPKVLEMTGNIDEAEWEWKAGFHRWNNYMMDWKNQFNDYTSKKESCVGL
The target of test [6] is T2, Acetylcholinesterase. The test is described as follows: Inhibition of human recombinant AChE using acetylthiocholine iodide as substrate by Ellman's method. Conditions: TDE = time-dependent effect.
Test [7] has as its target T4, Cholinesterase. The test is described as follows: Inhibition of human serum BuChE using butyrylthiocholine iodide as substrate by Ellman's method. Conditions: TDE = time-dependent effect.
For test [8], the target named is T2, Acetylcholinesterase. The test is described as follows: Reversible inhibition of human recombinant AChE using acetylthiocholine iodide as substrate assessed as recovery of enzyme activity after 48 hrs by Ellman's method. On the set-up: scale not given: the % may be the effect or the level left.
Test [9] deals with T4, Cholinesterase. Briefly: Reversible inhibition of human serum BuChE using butyrylthiocholine iodide as substrate assessed as recovery of enzyme activity after 48 hrs by Ellman's method. More on the design: scale not given: the % may be the effect or the level left.

Molecules are shown by their SMILES.

Regarding `CCCCCCNC(=O)Oc1cccc(CN(C)CCCOc2ccc3c(=O)c4ccccc4oc3c2)c1`, the IC50 in test [1] stood at 4290 nM; in [2] it was 290 nM.
For the compound `CCCCNC(=O)Oc1cccc(CN(C)CCCOc2ccc3c(=O)cc(-c4ccccc4)oc3c2)c1`, the results for the IC50 in test [1] and in test [2] were 5540 nM and 800 nM, respectively.
For `CCCCNC(=O)Oc1cccc(CN(C)CCCOc2ccc3c(=O)c4cccnc4oc3c2)c1`, the IC50 in test [1] was found to be 4230 nM; in [2] it was 1400 nM.
Take `CN(CCCOc1ccc2ccc(=O)oc2c1)Cc1cccc(OC(=O)NCCCCCc2ccccc2)c1`: the IC50 stood at 74.9 nM at Acetylcholinesterase [3]; 2260 nM in test [4]; 280 nM in [1]; 50 nM in test [2]; 1.57 nM at Cholinesterase [5]. Moreover, the inhibition entry at Acetylcholinesterase [6] and at Cholinesterase [7] was “tde” throughout. Moreover, the Activity at Acetylcholinesterase [8] was determined as 30%; on Cholinesterase [9], 83%.
`CN(CCCOc1ccc2ccc(=O)oc2c1)Cc1cccc(OC(=O)NCCCCCCCN2CCOCC2)c1`: the IC50 at Acetylcholinesterase [3] was 119 nM; in test [4], 14800 nM; in test [1], 5590 nM; in test [2], 1820 nM; on Cholinesterase [5], 11.2 nM. In addition, the inhibition entry at Acetylcholinesterase [6] and on Cholinesterase [7] was “tde” each time.
For the compound `CCCCNC(=O)Oc1cccc(CN(C)CCCOc2ccc3ccc(=O)oc3c2)c1`, in [1], the IC50 was determined as 8680 nM.
As to `CCCCCCCNC(=O)Oc1cccc(CN(C)CCCOc2ccc3c(=O)cc(-c4ccccc4)oc3c2)c1`, the IC50 in test [1] came out at 6810 nM.
For `CN(CCCOc1ccc2c(=O)c3cccnc3oc2c1)Cc1cccc(OC(=O)NCCCCCCCN2CCOCC2)c1`, the IC50 at Acetylcholinesterase [3] stood at 139 nM; in [4], 39000 nM; in test [1], 4310 nM; in [2], 2710 nM; on Cholinesterase [5] it was 27.6 nM. Further, the inhibition entry on Acetylcholinesterase [6] and on Cholinesterase [7] was “tde” in each case.
For the compound `CNC(=O)Oc1cccc(CN(C)CCCCCCCOc2ccc(-c3cc4ccccc4oc3=O)cc2)c1`, in [1], the IC50 came out at 9200 nM.
Consider `CCCCCCCNC(=O)Oc1cccc(CN(C)CCCOc2ccc3c(=O)c4cccnc4oc3c2)c1`, for which the IC50 amounted to 2210 nM in test [1] and 400 nM in test [2].
For `CCCCCCCNC(=O)Oc1cccc(CN(C)CCCOc2ccc3c(=O)c4ccccc4oc3c2)c1`, in that order: 3620 nM and 110 nM.
For `CN(CCCOc1ccc2c(=O)c3cccnc3oc2c1)Cc1cccc(OC(=O)NCCCCCc2ccccc2)c1`, the 50% inhibitory concentration (IC50) at Acetylcholinesterase [3] was 89.5 nM; in test [4], 520 nM; in test [1], 370 nM; in test [2], 40 nM; against Cholinesterase [5] it was 1.71 nM. Besides, the inhibition entry on Acetylcholinesterase [6] and at Cholinesterase [7] was “tde” throughout.
Turning to `CCCNC(=O)Oc1cccc(CN(C)CCCOc2ccc3c(=O)c4ccccc4oc3c2)c1`, the IC50 in test [1] worked out at 9280 nM; in test [2] it was 100 nM.
`CCCCCCCNC(=O)Oc1cccc(CN(C)CCCOc2ccc3ccc(=O)oc3c2)c1`: the IC50 in test [1] turned out to be 620 nM; in [2], 170 nM.

As a reminder, the IC50 is the concentration at which inhibition is half-maximal.

These data come from ChEMBL document CHEMBL2046402, “The First Dual ChE/FAAH Inhibitors: New Perspectives for Alzheimer's Disease?” (ACS Med Chem Lett, 2012).
